Data taken from ChEMBL document CHEMBL1124386, “Selective thyromimetics. Cardiac-sparing thyroid hormone analogues containing 3'-arylmethyl substituents” (J Med Chem, 1989).
Values after ≈ are worked out from the molar mass of the structure shown. Active and inactive are the calls of the source. The calls are words filed in the database; no cut-off is given here.

How the values were obtained:
[1] = Binding affinity to the thyroid hormone receptor was determined in vitro in isolated nuclei of rat liver relative to 3,5,3' triiodothyronine; assay type: tissue-based
[2] = system: Rattus norvegicus; experiment: Potency for induction of GPDH (mitochondrial cytochrome C3-phosphoglycerate oxidoreductase) was measured 48 hr after single im injection relative to T3 in heart; I=inactive after 2 daily doses of 50 mg/kg; assay type: functional, organism-based; parameters: dose 50 mg/kg
[3] = system: Rattus norvegicus; experiment: Potency for induction of GPDH (mitochondrial cytochrome C 3-phosphoglycerate oxidoreductase) was measured 48 hr after single im injection relative to T3 in liver; LM=low maximal response after 2 daily doses of 50 mg/kg; assay type: functional, organism-based; parameters: dose 50 mg/kg; conditions: filed as partial agonist
[4] = biological target: T1, Thyroid hormone receptor beta (Rattus norvegicus) (UniProt P18113); experiment: Binding affinity to the receptor was determined in nuclei of liver In vivo 1 hour after intravenous administration relative to T3; assay type: organism-based
T1 sequence (whole entry): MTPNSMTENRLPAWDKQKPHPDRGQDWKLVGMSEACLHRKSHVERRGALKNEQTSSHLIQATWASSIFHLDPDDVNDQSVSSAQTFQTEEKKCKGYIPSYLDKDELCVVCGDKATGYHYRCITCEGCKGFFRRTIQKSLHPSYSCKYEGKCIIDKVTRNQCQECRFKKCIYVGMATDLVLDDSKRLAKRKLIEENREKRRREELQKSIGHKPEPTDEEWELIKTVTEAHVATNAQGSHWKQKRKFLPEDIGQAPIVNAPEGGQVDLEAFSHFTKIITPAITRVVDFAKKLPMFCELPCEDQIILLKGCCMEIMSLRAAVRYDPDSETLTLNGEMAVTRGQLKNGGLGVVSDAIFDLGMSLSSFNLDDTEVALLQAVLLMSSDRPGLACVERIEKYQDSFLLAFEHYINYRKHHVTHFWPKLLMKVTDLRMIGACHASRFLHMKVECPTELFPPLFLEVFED

[5] = Selectivity, ratio between relative ID50 in liver and heart
Summary of the method: (§1)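 Liver/heart selectivity in rats, calculated as (relative ID50)liver divided by (relative ID50)heart, from in vivo nuclear binding 1 h after intravenous dosing.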

[6] = biological target: T1, Thyroid hormone receptor beta (Rattus norvegicus); experiment: Binding affinity to the receptor was determined in nuclei of heart in vivo 1 hour after intravenous administration relative to 3,5,3' triiodothyronine receptor
[7] = system: Rattus norvegicus; experiment: In vivo binding affinity for 3,5,3'' triiodothyronine receptor of heart nuclei 1 hr after intravenous administration; assay type: organism-based
[8] = system: Rattus norvegicus; experiment: In vivo binding affinity for 3,5,3' triiodothyronine receptor of liver nuclei 1 hour after intravenous administration; assay type: organism-based
[9] = Aqueous solubility at 37 degree Celsius at pH 7.38; assay type: physicochemical
Summary of the method: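 Solubility in aqueous medium at 37 °C, pH 7.38; given in units of ×10^5 mol/L.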

[10] = Partition coefficient at 25 degree Celsius in octanol/aqueous buffer at pH 6.02; assay type: physicochemical
[11] = system: Rattus norvegicus; experiment: Percent increase in oxygen consumption after seven daily doses of test compound given perorally, with concentration of compound at 5 mg/kg; assay type: functional; conditions: route oral
Summary of the method: (§2)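 Euthyroid rats given seven daily doses, intramuscular or oral, by line; whole-body oxygen consumption measured as percent increase in metabolic rate.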

[12] = system: Rattus norvegicus; experiment: Percent increase in oxygen consumption after seven daily doses of test compound given intramuscularly, with concentration of compound at 3.3 mg/kg; assay type: functional; conditions: route intramuscular; summary of the method: as §2
[13] = system: Rattus norvegicus; experiment: Potency for induction of GPDH (mitochondrial cytochrome C3-phosphoglycerate oxidoreductase) was measured 48 hours after single intramuscular injection relative to T3 in liver; assay type: functional
[14] = system: Rattus norvegicus; experiment: Potency for induction of GPDH (mitochondrial cytochrome C 3-phosphoglycerate oxidoreductase) was measured 48 hr after single im injection relative to T3 in heart; LM=low maximal response after 2 daily doses of 50 mg/kg; assay type: functional, organism-based; parameters: dose 50 mg/kg; conditions: filed as partial agonist
[15] = system: Thyroid hormone receptor (Rattus norvegicus); experiment: Binding affinity to thyroid hormone receptor, relative to 3,5,3' triiodothyronine receptor, in isolated nuclei of heart
[16] = organism: Rattus norvegicus; experiment: Selectivity ratio of ID50 in liver and heart; summary of the method: as §1
[17] = system: Rattus norvegicus; experiment: Percent increase in oxygen consumption after seven daily doses of test compound given perorally, with concentration of compound at 0.1 mg/kg; assay type: functional; conditions: dose 10 mg/kg; route oral; in the assay text read “10 mg/kg” for “0.1 mg/kg”; summary of the method: as §2
[18] = system: Rattus norvegicus; experiment: Potency for induction of GPDH (mitochondrial cytochrome C3-phosphoglycerate oxidoreductase) was measured 48 hours after single intramuscular injection relative to T3 in heart; assay type: functional
[19] = biological target: T1, Thyroid hormone receptor beta (Rattus norvegicus); experiment: Binding affinity to the receptor was determined in vitro in isolated nuclei of rat liver relative to T3; assay type: tissue-based
[20] = biological target: T1, Thyroid hormone receptor beta (Rattus norvegicus); experiment: Binding affinity to the receptor was determined in vivo in rat liver nuclei 1 h after intravenous administration relative to 3,5,3' triiodothyronine receptor
[21] = biological target: T1, Thyroid hormone receptor beta (Rattus norvegicus); experiment: In vitro binding affinity to the receptor was determined in isolated nuclei of heart relative to T3
[22] = system: Rattus norvegicus; experiment: Potency for induction of GPDH (mitochondrial cytochrome C3-phosphoglycerate oxidoreductase) was measured 48 hr after single im injection relative to T3 in liver; I=inactive after 2 daily doses of 50 mg/kg; assay type: functional, organism-based; parameters: dose 50 mg/kg
[23] = system: Rattus norvegicus; experiment: Potency for induction of GPDH (mitochondrial cytochrome C3-phosphoglycerate oxidoreductase) was measured 48 hours after single intramuscular injection relative to T3 in liver; LM is low maximal response after 2 daily doses of 50 mg/kg; assay type: functional

Structure (SMILES) | Relative IC50 [1] | Relative ED50 [2] | Relative ED50 [3] | Ratio [5] | Relative ID50 [7] | Relative ID50 [8] | Relative IC50 [15] | Ratio [16] | further results
N#Cc1ccc(Cc2cc(Oc3c(I)cc(C[C@H](N)C(=O)O)cc3I)ccc2O)cc1 | 13 | inactive | Partial agonist | 27.7 |  |  |  |  | Relative ID50 [4]: 6.1; Relative ID50 [6]: 0.22
N[C@@H](Cc1cc(Cl)c(Oc2ccc(O)c(Cc3ccc(O)nc3)c2)c(Cl)c1)C(=O)O | 0.49 |  |  |  | 0.5 | 13 | 0.53 |  | solubility [9]: 100 µM (≈ 44.9 µg/mL); logD [10]: 0.6; Increase [11]: 31%; Increase [12]: 26%; Relative ED50 [13]: 1.2; Relative ED50 [14]: Partial agonist
CC(C)c1cc(Cc2cc(Oc3c(I)cc(C[C@H](N)C(=O)O)cc3I)ccc2O)ccc1O | 0.67 |  | Partial agonist |  | 0.11 | 0.11 | 4.4 | 1 | Relative ED50 [14]: Partial agonist
N[C@@H](Cc1cc(I)c(Oc2ccc(O)c(Cc3ccc(O)nn3)c2)c(I)c1)C(=O)O | 2 |  |  |  | 0.4 | 38 | 4 | 95 | Increase [17]: 20%; Increase [12]: 19%; Relative ED50 [18]: <0.1; Relative ED50 [13]: 2.4
N[C@@H](Cc1cc(I)c(Oc2ccc(O)c(Cc3ccc(O)c(Cl)c3)c2)c(I)c1)C(=O)O | 5.9 | inactive | Partial agonist |  | 0.07 | 0.07 | 15 | 1 | 
N[C@@H](Cc1cc(I)c(Oc2ccc(O)c(Cc3ccnc(O)c3)c2)c(I)c1)C(=O)O |  | inactive | Partial agonist | 20 |  |  |  |  | Relative IC50 [19]: 0.042; Relative ID50 [20]: 0.07
N[C@@H](Cc1cc(I)c(Oc2ccc(O)c(Cc3ccncc3)c2)c(I)c1)C(=O)O | 8.5 |  | Partial agonist |  | 1.6 | 7 | 15 | 4.38 | Relative ED50 [14]: Partial agonist
N[C@@H](Cc1cc(I)c(Oc2ccc(O)c(Cc3ccccn3)c2)c(I)c1)C(=O)O | 0.96 |  |  |  | 0.54 | 2.4 | 3.5 | 4.44 | Relative ED50 [14]: Partial agonist
N[C@@H](Cc1cc(I)c(Oc2ccc(O)c(Cc3ccc([N+](=O)[O-])cc3)c2)c(I)c1)C(=O)O | 20 |  | Partial agonist |  | 0.71 | 9.8 | 64 | 13.8 | Relative ED50 [18]: 0.9
N[C@@H](Cc1cc(I)c(Oc2ccc(O)c(Cc3cnc(O)nc3)c2)c(I)c1)C(=O)O |  | inactive |  | 45.2 |  |  |  |  | Relative IC50 [19]: 0.15; Relative IC50 [21]: 0.58; Relative ED50 [22]: inactive; Relative ID50 [20]: 0.28
Cn1cc(Cc2cc(Oc3c(I)cc(C[C@H](N)C(=O)O)cc3I)ccc2O)ccc1=O | 0.76 | inactive | Partial agonist | 74.1 |  |  |  |  | 
N[C@@H](Cc1cc(I)c(Oc2ccc(O)c(Cc3ccc(O)cc3)c2)c(I)c1)C(=O)O | 17 |  |  | 27.1 |  |  |  |  | Relative ED50 [18]: <0.1; Relative ED50 [23]: 2.2; Relative ID50 [4]: 19
N[C@@H](Cc1cc(I)c(Oc2ccc(O)c(Cc3ccc(O)cn3)c2)c(I)c1)C(=O)O | 20 |  |  |  | 2.5 | 31 | 15 | 12.4 | Relative ED50 [13]: 1.7; Relative ED50 [14]: Partial agonist
Nc1ccc(Cc2cc(Oc3c(I)cc(C[C@H](N)C(=O)O)cc3I)ccc2O)cc1 | 0.63 | inactive |  |  | 0.023 | 0.21 | 1.1 | 9.13 | Relative ED50 [22]: inactive
Cc1cc(Cc2cc(Oc3c(I)cc(C[C@H](N)C(=O)O)cc3I)ccc2O)ccc1O | 7.4 | inactive | Partial agonist |  | 0.1 | 0.35 | 9.7 | 3.5 | 
N[C@@H](Cc1cc(I)c(Oc2ccc(O)c(Cc3ccc(O)c(F)c3)c2)c(I)c1)C(=O)O | 31 | inactive | Partial agonist |  | 0.37 | 0.6 | 31 | 1.62 | 
N[C@@H](Cc1cc(I)c(Oc2ccc(O)c(Cn3ccc(=O)cc3)c2)c(I)c1)C(=O)O | 0.25 | inactive |  |  | 0.013 | 2.7 | 0.4 | 208 | Relative ED50 [13]: 1.4
Cc1cc(O)c(Cc2ccc(O)nc2)cc1Oc1c(I)cc(C[C@H](N)C(=O)O)cc1I | 0.028 |  |  |  |  |  |  |  | 
N[C@@H](Cc1cc(I)c(Oc2ccc(O)c(Cc3ccccc3)c2)c(I)c1)C(=O)O | 15 |  |  | 17 |  |  |  |  | Relative ED50 [18]: 0.5; Relative ED50 [13]: 2.2; Relative ID50 [4]: 5.1; Relative ID50 [6]: 0.3
